These results are taken from article PMC3947005 (Cancer research, 2013).

Assay [1] has as its system MPNSTs from the cis-Nf1+/-;p53+/- mouse model. The conditions noted are these: ref [7], [44]; cited from earlier work.
Assay [2] deals with pAKT in sMPNST cells. Put plainly: Phospho-AKT Western blot. The class given is cell-based, mouse. The note with it: 20 µM for 30 or 60 minutes. The procedure, abridged: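 Mouse sMPNST cells exposed to a PI3K-inhibitor test compound at 20 µM for 30 or 60 min. Cells collected, trypsinized and lysed in RIPA buffer. Lysates resolved on 5–20% SDS-PAGE gels and immunoblotted for phospho-AKT and total AKT, with αTubulin or GAPDH as loading reference.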

The subject of assay [3] is pERK in sMPNST cells. As to the kind of experiment: Phospho-ERK Western blot. The note with it: 10 µM for 30 minutes. In kind it is cell-based, mouse. The procedure, abridged:
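Mouse sMPNST cells treated with test compound at 10 µM for 30 min, then trypsinized and lysed in RIPA buffer. Lysates run on 5–20% SDS-PAGE gels and immunoblotted for phospho-ERK and total ERK, with αTubulin or GAPDH as loading reference.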

For assay [4], the system named is sMPNST cells. As to the kind of experiment: CellTiter-Glo ATP luminescence assay, dose response. In kind it is cell-based, mouse. The conditions noted are these: rapamycin alone.
In assay [5] the test system is pS6 in sMPNST cells. As to the kind of experiment: pS6 Western blot. The class given is cell-based, mouse. The conditions noted are these: 0.05 µM (50 nM) for 30 or 60 min. The method in brief:
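Mouse sMPNST cells exposed to test compound at 0.05 µM (50 nM) for 30 or 60 min. Cells collected, trypsinized and lysed in RIPA buffer. Lysates resolved on 5–20% SDS-PAGE gels and probed for phospho-S6.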

Regarding `c1cc(CN2CCCNCCNCCCNCC2)ccc1CN1CCCNCCNCCCNCC1` [AMD3100], in assay [1], the “inhibition of MPNSTs” value was “inhibit MPNSTs”.
Consider `O=c1cc(N2CCOCC2)oc2c(-c3ccccc3)cccc12` [LY294002], for which the pAKT inhibition entry in assay [2] was “effective pAKT inhibition”.
Take `N#CC(=C(/N)Sc1ccccc1N)/C(C#N)=C(/N)Sc1ccccc1N` [U0126]: in assay [3], the Phospho-ERK inhibition entry is listed as “verified by Western blotting”.
On to `CO[C@H]1C[C@@H]2CC[C@@H](C)[C@@](O)(O2)C(=O)C(=O)N2CCCC[C@H]2C(=O)O[C@H]([C@H](C)C[C@@H]2CC[C@@H](O)[C@H](OC)C2)CC(=O)[C@H](C)/C=C(\C)[C@@H](O)[C@@H](OC)C(=O)[C@H](C)C[C@H](C)/C=C/C=C/C=C/1C` [rapamycin], for which the “sMPNST cellular growth response” value in assay [4] is “relatively resistant”. Also, the pS6 levels result in assay [5] is listed as “decreased pS6 levels”. Also, the “inhibition of MPNSTs” value in assay [1] is recorded as “inhibit MPNSTs”.
